Legend:
[1] = target: Mitogen-activated protein kinase kinase kinase kinase 1 (Homo sapiens) (UniProt Q92918); test: Inhibition of HPK1 at 1 uM
[2] = target: Tyrosine-protein kinase receptor Tie-1 (Homo sapiens) (UniProt P35590); test: Inhibition of TIE1 at 1 uM
[3] = system: T1, Receptor-type tyrosine-protein kinase FLT3 (Homo sapiens), P36888 [N841I]; test: Inhibition of FLT3 N841I mutant at 1 uM
T1 sequence (whole entry): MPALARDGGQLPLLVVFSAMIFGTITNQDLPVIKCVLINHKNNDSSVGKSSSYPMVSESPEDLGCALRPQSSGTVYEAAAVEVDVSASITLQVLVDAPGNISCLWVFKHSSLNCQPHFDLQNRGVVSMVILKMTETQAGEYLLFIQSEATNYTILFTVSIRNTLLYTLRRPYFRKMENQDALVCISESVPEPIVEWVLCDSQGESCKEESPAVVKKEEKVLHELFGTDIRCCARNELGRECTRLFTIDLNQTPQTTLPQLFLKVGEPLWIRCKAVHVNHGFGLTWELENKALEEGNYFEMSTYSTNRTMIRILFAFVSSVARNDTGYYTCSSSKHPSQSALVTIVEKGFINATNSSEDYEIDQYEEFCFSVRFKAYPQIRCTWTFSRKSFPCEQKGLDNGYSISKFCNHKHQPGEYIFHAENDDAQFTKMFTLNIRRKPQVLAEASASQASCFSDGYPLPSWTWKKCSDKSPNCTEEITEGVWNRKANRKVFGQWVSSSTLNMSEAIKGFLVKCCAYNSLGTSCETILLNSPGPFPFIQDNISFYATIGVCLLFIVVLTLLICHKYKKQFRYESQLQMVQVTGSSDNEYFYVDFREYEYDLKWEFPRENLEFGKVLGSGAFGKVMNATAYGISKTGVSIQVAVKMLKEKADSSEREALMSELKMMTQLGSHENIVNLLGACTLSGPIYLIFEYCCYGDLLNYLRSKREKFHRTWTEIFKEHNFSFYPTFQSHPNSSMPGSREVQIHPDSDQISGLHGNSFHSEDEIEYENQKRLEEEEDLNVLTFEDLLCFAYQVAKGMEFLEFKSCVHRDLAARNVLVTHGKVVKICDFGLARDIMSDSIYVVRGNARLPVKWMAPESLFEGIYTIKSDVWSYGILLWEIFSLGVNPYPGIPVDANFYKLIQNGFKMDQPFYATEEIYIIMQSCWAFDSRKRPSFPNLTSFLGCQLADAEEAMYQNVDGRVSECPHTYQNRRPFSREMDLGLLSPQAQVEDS
In short: (§1)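 Single-concentration screen on the Ambit KINOMEscan platform, run against a panel of 250–400 kinases. Per-kinase inhibition was also summarized as S(90), the fraction of kinases inhibited by more than 90%.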

[4] = target: Vascular endothelial growth factor receptor 2 (Homo sapiens) (UniProt P35968); test: Inhibition of VEGFR2 at 1 uM
[5] = target: Serine/threonine-protein kinase PRP4 homolog (Homo sapiens) (UniProt Q13523); test: Inhibition of PRP4 at 1 uM
[6] = target: T2, Mitogen-activated protein kinase kinase kinase 2 (Homo sapiens) (UniProt Q9Y2U5); test: Inhibition of MAP3K2 at 1 uM
T2 sequence (whole entry): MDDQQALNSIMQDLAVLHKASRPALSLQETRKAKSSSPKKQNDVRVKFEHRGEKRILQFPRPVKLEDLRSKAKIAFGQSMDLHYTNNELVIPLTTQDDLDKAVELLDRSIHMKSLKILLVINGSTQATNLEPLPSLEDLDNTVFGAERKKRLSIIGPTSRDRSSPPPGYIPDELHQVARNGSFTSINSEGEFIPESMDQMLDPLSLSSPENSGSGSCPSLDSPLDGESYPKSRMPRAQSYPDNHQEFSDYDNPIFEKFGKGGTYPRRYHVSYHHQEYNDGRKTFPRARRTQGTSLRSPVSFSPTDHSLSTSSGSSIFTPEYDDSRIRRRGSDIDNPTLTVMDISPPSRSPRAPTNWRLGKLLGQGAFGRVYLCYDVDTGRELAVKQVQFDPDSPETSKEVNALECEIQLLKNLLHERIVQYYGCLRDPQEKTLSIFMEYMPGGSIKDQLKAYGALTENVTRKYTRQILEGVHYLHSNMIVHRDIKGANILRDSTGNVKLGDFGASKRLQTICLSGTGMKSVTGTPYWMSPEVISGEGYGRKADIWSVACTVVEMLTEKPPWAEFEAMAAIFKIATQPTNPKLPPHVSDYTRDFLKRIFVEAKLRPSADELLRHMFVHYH

[7] = target: Misshapen-like kinase 1 (Homo sapiens) (UniProt Q8N4C8); test: Inhibition of MINK at 1 uM
[8] = target: Casein kinase II subunit alpha' (Homo sapiens) (UniProt P19784); test: Inhibition of CSNK2A2 at 1 uM
In short: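 Single-concentration screen using Ambit Bioscience KINOMEscan technology across a panel of 250–400 kinases. Per-kinase inhibition from this screen was summarized as S(90), the fraction of kinases inhibited by more than 90%.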

[9] = target: Ribosomal protein S6 kinase alpha-1 (Homo sapiens) (UniProt Q15418); test: Inhibition of RPS6KA1 C-terminal domain2 at 1 uM
[10] = target: Ribosomal protein S6 kinase alpha-6 (Homo sapiens) (UniProt Q9UK32); test: Inhibition of RPS6KA6 C-terminal domain2 at 1 uM
[11] = system: Mast/stem cell growth factor receptor Kit (Homo sapiens), P10721 [V559D]; test: Inhibition of KIT V559D mutant at 1 uM; in short: as §1
[12] = target: Serine/threonine-protein kinase SIK2 (Homo sapiens) (UniProt Q9H0K1); test: Inhibition of SIK2 at 1 uM
[13] = target: T3, Phosphorylase b kinase gamma catalytic chain, liver/testis isoform (Homo sapiens) (UniProt P15735); test: Inhibition of PHKG2 at 1 uM
T3 sequence (whole entry): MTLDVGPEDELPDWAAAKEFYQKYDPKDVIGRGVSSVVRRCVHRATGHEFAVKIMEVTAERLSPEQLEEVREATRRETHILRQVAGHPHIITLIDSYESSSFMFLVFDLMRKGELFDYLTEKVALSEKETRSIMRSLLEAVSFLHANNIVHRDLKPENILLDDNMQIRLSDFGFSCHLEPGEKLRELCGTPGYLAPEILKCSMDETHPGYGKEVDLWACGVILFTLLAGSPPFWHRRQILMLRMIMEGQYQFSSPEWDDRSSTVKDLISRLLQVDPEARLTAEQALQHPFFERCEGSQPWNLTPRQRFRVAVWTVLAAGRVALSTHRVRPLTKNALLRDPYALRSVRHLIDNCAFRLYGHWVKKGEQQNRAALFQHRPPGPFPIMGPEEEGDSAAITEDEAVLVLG

Sequence of Serine/threonine-protein kinase PRP4 homolog (Homo sapiens) (Q13523 whole entry): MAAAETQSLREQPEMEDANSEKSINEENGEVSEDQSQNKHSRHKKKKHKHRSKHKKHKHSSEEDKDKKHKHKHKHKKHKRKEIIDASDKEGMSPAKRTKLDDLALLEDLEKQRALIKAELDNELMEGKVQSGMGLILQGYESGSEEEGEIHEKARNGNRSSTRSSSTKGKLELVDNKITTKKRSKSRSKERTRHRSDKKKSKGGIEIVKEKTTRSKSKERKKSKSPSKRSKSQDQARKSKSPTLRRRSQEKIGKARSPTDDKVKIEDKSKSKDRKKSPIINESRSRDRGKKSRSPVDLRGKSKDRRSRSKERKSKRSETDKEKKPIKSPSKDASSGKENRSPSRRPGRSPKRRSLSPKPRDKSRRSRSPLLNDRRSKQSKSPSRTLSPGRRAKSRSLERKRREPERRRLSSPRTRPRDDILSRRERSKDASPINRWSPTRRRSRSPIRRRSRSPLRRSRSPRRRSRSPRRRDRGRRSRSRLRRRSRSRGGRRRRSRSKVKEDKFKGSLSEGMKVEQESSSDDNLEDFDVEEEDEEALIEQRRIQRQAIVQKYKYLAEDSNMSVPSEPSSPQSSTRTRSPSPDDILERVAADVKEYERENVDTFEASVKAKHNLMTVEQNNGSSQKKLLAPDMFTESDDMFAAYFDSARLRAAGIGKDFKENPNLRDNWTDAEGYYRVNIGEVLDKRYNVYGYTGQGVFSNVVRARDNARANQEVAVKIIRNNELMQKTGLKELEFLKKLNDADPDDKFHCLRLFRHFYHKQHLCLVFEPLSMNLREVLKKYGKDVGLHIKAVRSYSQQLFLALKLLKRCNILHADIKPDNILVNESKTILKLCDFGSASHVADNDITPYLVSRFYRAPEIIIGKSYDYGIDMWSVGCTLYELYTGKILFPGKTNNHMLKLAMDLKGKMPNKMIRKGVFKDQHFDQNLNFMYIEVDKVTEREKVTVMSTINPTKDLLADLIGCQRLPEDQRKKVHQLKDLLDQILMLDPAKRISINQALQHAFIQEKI
Sequence of Ribosomal protein S6 kinase alpha-6 (Homo sapiens) (Q9UK32 whole entry, the tested form may be a part): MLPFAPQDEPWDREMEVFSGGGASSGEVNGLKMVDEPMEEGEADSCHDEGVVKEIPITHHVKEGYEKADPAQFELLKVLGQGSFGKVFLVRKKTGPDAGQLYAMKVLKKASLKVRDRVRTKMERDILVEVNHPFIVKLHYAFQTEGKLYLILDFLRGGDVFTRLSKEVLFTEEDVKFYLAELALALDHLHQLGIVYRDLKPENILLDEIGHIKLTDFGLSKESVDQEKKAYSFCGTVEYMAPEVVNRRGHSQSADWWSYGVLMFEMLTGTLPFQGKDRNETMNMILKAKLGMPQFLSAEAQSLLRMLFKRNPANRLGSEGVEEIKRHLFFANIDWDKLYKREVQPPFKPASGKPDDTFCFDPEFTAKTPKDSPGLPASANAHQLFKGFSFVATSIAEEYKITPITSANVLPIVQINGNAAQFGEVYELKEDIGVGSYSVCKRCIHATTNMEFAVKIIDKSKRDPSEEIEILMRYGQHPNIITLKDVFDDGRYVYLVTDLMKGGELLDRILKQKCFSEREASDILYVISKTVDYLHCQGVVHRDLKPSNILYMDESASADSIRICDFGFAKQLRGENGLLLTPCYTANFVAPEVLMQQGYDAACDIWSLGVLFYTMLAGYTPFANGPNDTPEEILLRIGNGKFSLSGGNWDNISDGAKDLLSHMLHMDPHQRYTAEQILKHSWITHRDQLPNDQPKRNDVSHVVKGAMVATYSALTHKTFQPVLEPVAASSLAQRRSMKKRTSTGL
Sequence of Mitogen-activated protein kinase kinase kinase kinase 1 (Homo sapiens) (Q92918 whole entry, looked up): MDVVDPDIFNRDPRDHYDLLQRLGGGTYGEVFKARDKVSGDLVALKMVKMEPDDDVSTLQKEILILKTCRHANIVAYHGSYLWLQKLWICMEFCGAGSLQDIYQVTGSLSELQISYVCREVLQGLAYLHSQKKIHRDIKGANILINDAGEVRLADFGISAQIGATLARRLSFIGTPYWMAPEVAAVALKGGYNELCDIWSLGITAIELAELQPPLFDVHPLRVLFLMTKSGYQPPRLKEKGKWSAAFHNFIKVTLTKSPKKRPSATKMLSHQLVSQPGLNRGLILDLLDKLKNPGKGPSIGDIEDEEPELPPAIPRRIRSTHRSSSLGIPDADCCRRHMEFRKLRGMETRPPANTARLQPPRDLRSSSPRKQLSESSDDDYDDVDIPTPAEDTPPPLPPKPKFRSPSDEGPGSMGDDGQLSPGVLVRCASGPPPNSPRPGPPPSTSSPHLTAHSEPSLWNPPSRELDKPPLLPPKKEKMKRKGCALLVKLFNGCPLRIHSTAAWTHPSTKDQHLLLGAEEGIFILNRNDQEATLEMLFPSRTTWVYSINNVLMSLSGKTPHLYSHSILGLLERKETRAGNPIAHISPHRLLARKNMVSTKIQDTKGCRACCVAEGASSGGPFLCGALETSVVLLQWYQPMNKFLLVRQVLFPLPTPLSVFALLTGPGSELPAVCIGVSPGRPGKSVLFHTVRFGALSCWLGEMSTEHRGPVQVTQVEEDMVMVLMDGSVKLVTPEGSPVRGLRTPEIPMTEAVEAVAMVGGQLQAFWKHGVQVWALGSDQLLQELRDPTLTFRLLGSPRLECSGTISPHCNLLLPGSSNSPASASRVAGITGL
Sequence of Vascular endothelial growth factor receptor 2 (Homo sapiens) (P35968 whole entry): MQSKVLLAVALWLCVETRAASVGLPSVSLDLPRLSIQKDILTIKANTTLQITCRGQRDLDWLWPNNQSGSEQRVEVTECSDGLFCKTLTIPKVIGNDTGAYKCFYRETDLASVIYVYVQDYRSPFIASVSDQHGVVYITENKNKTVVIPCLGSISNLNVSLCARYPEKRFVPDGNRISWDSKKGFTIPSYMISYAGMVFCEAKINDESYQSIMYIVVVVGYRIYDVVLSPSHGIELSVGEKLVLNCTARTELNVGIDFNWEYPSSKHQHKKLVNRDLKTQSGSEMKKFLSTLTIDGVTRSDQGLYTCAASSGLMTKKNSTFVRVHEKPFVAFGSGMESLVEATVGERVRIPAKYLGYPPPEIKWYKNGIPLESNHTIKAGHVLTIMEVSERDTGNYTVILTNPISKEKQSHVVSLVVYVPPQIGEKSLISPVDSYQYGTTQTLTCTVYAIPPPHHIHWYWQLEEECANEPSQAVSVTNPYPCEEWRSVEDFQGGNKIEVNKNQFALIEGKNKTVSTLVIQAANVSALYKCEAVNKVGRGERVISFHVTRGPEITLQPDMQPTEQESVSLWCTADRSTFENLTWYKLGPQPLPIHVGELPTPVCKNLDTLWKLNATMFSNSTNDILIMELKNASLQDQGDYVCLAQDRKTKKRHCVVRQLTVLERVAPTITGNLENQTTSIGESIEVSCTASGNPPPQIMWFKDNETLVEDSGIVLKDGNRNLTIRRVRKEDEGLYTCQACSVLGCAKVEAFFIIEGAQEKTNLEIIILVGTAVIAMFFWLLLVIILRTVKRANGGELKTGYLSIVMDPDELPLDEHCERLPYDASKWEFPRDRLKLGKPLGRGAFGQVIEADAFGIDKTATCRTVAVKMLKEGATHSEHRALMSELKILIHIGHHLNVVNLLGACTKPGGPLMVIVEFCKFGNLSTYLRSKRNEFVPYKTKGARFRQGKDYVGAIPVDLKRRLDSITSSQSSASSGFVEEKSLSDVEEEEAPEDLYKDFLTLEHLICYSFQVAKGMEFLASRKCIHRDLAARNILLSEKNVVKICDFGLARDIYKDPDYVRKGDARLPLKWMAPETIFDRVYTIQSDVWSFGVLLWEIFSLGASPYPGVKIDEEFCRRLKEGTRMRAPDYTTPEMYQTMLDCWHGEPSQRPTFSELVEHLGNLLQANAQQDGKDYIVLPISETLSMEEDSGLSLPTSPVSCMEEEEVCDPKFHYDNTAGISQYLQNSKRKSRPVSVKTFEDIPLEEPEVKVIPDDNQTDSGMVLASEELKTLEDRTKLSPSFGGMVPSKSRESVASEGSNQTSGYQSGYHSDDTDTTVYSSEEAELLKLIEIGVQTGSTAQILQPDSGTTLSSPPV
Sequence of Serine/threonine-protein kinase SIK2 (Homo sapiens) (Q9H0K1 whole entry, looked up, canonical isoform): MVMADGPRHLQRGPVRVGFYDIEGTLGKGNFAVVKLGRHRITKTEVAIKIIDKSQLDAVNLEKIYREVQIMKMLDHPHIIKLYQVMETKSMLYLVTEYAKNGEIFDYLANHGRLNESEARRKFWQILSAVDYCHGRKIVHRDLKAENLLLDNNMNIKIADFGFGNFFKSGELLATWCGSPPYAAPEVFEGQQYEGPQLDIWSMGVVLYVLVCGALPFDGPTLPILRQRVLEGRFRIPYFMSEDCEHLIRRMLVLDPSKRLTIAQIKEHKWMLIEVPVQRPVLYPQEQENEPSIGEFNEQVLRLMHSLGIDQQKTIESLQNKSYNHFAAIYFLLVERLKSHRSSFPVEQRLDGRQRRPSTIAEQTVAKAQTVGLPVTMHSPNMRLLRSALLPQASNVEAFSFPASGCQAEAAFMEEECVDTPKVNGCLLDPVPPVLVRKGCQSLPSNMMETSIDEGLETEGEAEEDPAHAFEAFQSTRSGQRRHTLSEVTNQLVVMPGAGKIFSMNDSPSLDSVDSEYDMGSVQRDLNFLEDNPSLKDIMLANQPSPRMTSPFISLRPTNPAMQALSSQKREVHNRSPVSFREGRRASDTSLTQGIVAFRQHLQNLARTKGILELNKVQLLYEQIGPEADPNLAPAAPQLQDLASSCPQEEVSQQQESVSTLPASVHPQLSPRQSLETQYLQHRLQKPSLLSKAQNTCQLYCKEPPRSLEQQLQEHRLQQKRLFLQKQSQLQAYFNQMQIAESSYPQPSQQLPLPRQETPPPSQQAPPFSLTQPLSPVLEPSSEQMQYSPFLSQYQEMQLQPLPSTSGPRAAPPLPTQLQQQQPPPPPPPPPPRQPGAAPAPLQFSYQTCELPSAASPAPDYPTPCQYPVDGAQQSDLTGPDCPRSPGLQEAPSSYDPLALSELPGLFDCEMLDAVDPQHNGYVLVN

| Compound | inhibition [1] | inhibition [2] | inhibition [3] | inhibition [4] | inhibition [5] | inhibition [6] | inhibition [7] | inhibition [8] | inhibition [9] | inhibition [10] | inhibition [11] | inhibition [12] | inhibition [13] |
| --- | --- | --- | --- | --- | --- | --- | --- | --- | --- | --- | --- | --- | --- |
| CN1CCN(c2ccc(-c3cnc4c(c3)N(Cc3cc(Cl)ccc3Cl)CCN4)cn2)CC1 | < 50% | < 50% | 93% | < 50% | < 50% | < 50% | < 50% | < 50% | < 50% | < 50% | 82% | < 50% | < 50% |
| CN1CCN(c2ccc(-c3cnc4c(c3)N(Cc3cc(Cl)ccc3C(F)(F)F)CCN4)cn2)CC1 | < 50% | < 50% | < 50% | < 50% | < 50% | 74% | < 50% | < 50% | < 50% | < 50% | < 50% | < 50% | < 50% |
| CN1CCN(c2ccc(-c3cnc4c(c3)N(Cc3c(F)ccc(F)c3Cl)CCN4)cn2)CC1 | < 50% | < 50% | 83% | < 50% | < 50% | < 50% | 96% | < 50% | < 50% | < 50% | 69% | < 50% | < 50% |
| O=C(c1ccc(-c2cnc3c(c2)N(Cc2cc(Cl)ccc2C(F)(F)F)CCN3)cc1)N1CCC(N2CCCC2)CC1 | 88.7% |  | 96.1% | < 50% |  |  |  | < 50% | < 50% | < 50% | 91.9% | < 50% | < 50% |
| COC1CCN(C(=O)c2ccc(-c3cnc4c(c3)N(Cc3cc(Cl)ccc3C(F)(F)F)CCN4)cc2)CC1 |  |  | < 50% | < 50% |  |  |  | < 50% | < 50% | < 50% | < 50% | < 50% | < 50% |
| FC(F)(F)c1ccc(Cl)cc1CN1CCNc2ncc(-c3ccnc(N4CCNCC4)c3)cc21 | < 50% | 81% | 100% | < 50% | < 50% | 93% | < 50% | < 50% | < 50% | < 50% | 97% | 75% | < 50% |
| CN1CCN(c2ccc(-c3cnc4c(c3)N(Cc3cc(F)ccc3F)CCN4)cn2)CC1 | < 50% | < 50% | 84.6% | < 50% | < 50% | < 50% | < 50% | < 50% | < 50% | < 50% | < 50% | < 50% | < 50% |
| O=C(c1ccc(-c2cnc3c(c2)N(Cc2cc(Cl)ccc2C(F)(F)F)CCN3)cc1)N1CCCCC1 |  |  | < 50% | < 50% |  |  |  | < 50% | < 50% | < 50% | < 50% |  | < 50% |
| CC(=O)N1CCN(c2cc(-c3cnc4c(c3)N(Cc3cc(Cl)ccc3C(F)(F)F)CCN4)ccn2)CC1 | < 50% | < 50% | 92% | < 50% | < 50% | 81% | < 50% | < 50% | < 50% | < 50% | < 50% | < 50% | < 50% |
| O=C(O)c1ccc(-c2cnc3c(c2)N(Cc2cc(Cl)ccc2C(F)(F)F)CCN3)cc1 |  |  | < 50% | < 50% |  |  |  | < 50% | < 50% | < 50% | < 50% |  | < 50% |
